Assay results reported in publication PMC10072273 (International Journal of Nanomedicine, 2023).

Tests used:
[1] = tested on: K562 cells; experiment: Cytotoxicity; format: cell-based; conditions: Homo sapiens, K562, 72 h, read-out: Antiproliferative activity IC50, K562 cells
Outline: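 K562 cells were grown in RPMI-1640 with 10% heat-inactivated FBS and penicillin/streptomycin at 37°C, 5% CO2. Seeded at 8,000 cells/well, rested 24 h, then exposed 72 h to a concentration series. MTS reagent was added in phenol-red-free DMEM for 1 h at 37°C and absorbance read at 490 nm. Response was taken relative to control and IC50 fitted. Triplicates per experiment, 3–4 experiments.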

[2] = tested on: p62; experiment: mRNA expression; format: cell-based, human; conditions: RAJI cells, ibrutinib 15 µM, 24 h
Outline: (§1)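 RAJI cells treated 24 h with test nanomaterial (347, 174, 84 µM) or reference BTK inhibitor (30, 15 µM). Total RNA extracted with TRIzol and 1 µg reverse-transcribed. qPCR run as 95°C 60 s, then 40 cycles of 95°C 15 s, primer-specific annealing 30 s, 72°C 30 s, with melt-curve check. Expression by 2−ΔΔCT vs HPRT1. ≥4 experiments, mean ± SD, ANOVA with Dunnett's test vs untreated.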

[3] = tested on: BTK; experiment: mRNA expression; format: cell-based, human; conditions: RAJI cells, ibrutinib, 24 h
Outline: as §1

[4] = tested on: TLR8; experiment: mRNA expression; format: cell-based, human; conditions: RAJI cells, 24 h
Outline: as §1

[5] = tested on: NFAT; experiment: mRNA expression; format: cell-based, human; conditions: RAJI cells, 24 h
Outline: as §1

[6] = tested on: ARID3A; experiment: mRNA expression; format: cell-based, human; conditions: RAJI cells, 30 µM ibrutinib, 24 h
Outline: as §1

[7] = tested on: c-Myc; experiment: Immunoblotting in RAJI cells after anti-IgM stimulation; format: cell-based, human; conditions: 20 µM ibrutinib, 24 h
Outline: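 RAJI cells seeded at 500,000 per dish. Next day they were stimulated with anti-human IgM (12 µg/mL, 10 min), then the medium was replaced with test nanomaterial (347, 174 µM) or reference inhibitor (20 µM) for 24 h. Lysed on ice in RIPA with protease/phosphatase inhibitors and EDTA, then BCA-normalised SDS-PAGE onto nitrocellulose. Primary antibodies 1:1000 overnight at 4°C, loading controls 1:2000, HRP secondary, chemiluminescence, densitometry. 4–5 experiments.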

[8] = tested on: calcium levels in RAJI cells; experiment: Calcium assay; format: cell-based, human; conditions: 24 h, HDGF 347 and 174 µM, ibrutinib 30 and 15 µM
Outline: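 RAJI cells seeded at 40,000/well and held 24 h at 37°C. Medium was replaced with test nanomaterial (347, 174 µM) or reference BTK inhibitor (30, 15 µM) for 24 h. Cells were washed in cold PBS, loaded with Fluo-4 AM (5 µM, 30 min, 37°C), washed, and resuspended in serum-free, phenol-red-free DMEM. Fluorescence read at ex 485/em 520 nm. ≥3 experiments, mean ± SD, ANOVA with Dunnett's test vs untreated.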

SMILES: C=CC(=O)N1CCC[C@@H](n2nc(-c3ccc(Oc4ccccc4)cc3)c3c(N)ncnc32)C1 [ibrutinib]
- IC50 [1]: 850 nM
- Expression of p62 [2]: almost three-fold increase
- BTK gene expression [3]: increased
- Expression of TLR8 [4]: significant decrease
- Expression of NFAT [5]: significant decrease
- Expression of ARID3A [6]: almost two-fold downregulation
- c-Myc protein expression [7]: slight downregulation
- Cellular calcium levels [8]: drop dramatically
